GRK2 inh = human GRK2 inhibition via aptamer displacement. inhibition of aptamer binding, % at 10 µM. bead flow cytometry, FAM-aptamer displacement from GRK2. 330,000 compounds, 0.59% hits. P25098;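 active means inhibition of aptamer binding above 40%, roughly 3 SD of noise, on plates passing a quality check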;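 further: median bead fluorescence of bound FAM aptamer so fluorescent compounds give negative values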
procasp7 counter = counter-screen for procaspase-3 activators: activators of human procaspase-7 | P55210 | recombinant procaspase-7, Ac-DEVD-pNA absorbance 405 nm; D23A/D198A/D206A triple mutant, cannot self-cleave; scale: DMSO 0, 5 µM enzyme 100 | activation, % at 8.5 µM | 330,000 compounds, 0.093% hits | AID 463210;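 active means percent activation above the screen-wide mean plus 3 SD, cut at about 25% in these data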
Target sequence (P55210 whole entry D23A/D198A/D206A): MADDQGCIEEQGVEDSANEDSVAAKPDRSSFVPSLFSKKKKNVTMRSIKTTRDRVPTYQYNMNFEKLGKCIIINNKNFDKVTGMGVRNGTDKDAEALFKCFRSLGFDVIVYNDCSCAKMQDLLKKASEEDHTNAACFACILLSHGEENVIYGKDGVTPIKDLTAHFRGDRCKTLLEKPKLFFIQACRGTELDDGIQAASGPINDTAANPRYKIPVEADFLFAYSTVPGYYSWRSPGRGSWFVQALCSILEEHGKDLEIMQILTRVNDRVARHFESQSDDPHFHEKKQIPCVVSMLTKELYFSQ
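Assay system: Uncleavable procaspase-7 mutant enzyme; Input: 2 µM procaspase-7 mutant as dispensed; Also added: DEVD-pNA substrate; Medium: Zinc-free HEPES pH 7.4 with 300 mM NaCl, 0.01% Triton X-100; Timing: 1 h compound preincubation, 2 h substrate cleavage, 25 °C; Measured by: Epi-absorbance of released pNA at 405 nm, two timepoints.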
procasp3 activ = procaspase-3 (human) activation; activation, % at 8.5 µM; P42574; recombinant procaspase-3 D3A, Ac-DEVD-pNA absorbance 405 nm; 330,000 compounds, 0.11% hits;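 active means activation above the mean of all tested compounds plus 3 SD, cut at about 21% in these data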
Target sequence (P42574 whole entry D9A/D28A/D175A): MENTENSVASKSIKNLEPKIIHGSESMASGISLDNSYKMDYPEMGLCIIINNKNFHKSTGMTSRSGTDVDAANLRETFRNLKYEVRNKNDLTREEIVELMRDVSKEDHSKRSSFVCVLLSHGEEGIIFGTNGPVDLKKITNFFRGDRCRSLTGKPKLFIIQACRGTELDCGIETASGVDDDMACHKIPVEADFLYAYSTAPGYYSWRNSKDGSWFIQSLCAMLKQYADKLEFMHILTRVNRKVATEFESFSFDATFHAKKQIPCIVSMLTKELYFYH
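Test system: Procaspase-3 D3A mutant, all three cleavage aspartates alanine | Dosing: Single dose, 8.5 µM nominal compound, 0.8% DMSO | Schedule: 1 h preincubation, 2 h reaction | Technique: 405 nm absorbance of p-nitroaniline, reads at 0 and 120 min | Repeats: One well per compound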
T cell modulator = modulates CD8 T cell binding to vesicles; response (vesicle binding), % at 7 µM; 330,000 compounds, 0.068% hits; AID 2052; 2C CD8+ T cell-vesicle binding, flow cytometry; hits give low values;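 active means response, share of CD8 T cells binding vesicles, and their 90th percentile fluorescence all below set limits, cut at about 80% in these data, passing the limit was not always enough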;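 further: values below 100% mean blocked vesicle binding to the CD8+ T cells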
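Read-out – percent CD8+ FL2 mean versus row control · System – murine 2C transgenic CD8+ T lymphocytes · Times – 1.5 h cell–vesicle binding at 37 °C, then 20 min icy labelling · Control set – naked vesicles low, QL9 vesicles with vehicle high · Detection – cytometric PE anti-B7-1 and Alexa647 anti-CD8 signals after 1% paraformaldehyde fixation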
aDG glyco up = alpha-DG glycosylation activation; Pro5-aDG cells, alpha-DG glycosylation AlphaScreen (IIH6); 0% Pro5, 100% B10-LARGE cell signal; 360,000 compounds, 0.22% hits; AID 624168; activation, % at 10 µM;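 active means activation of at least 8% versus controls, or a plate z-score of at least 8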;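 further: Pro5 are CHO cells carrying HIG-tagged alpha-DG that lacks glycosylation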
CaV13 ICDI inh = Primary screen for inhibitors of IQ motif and Ca2+-dependent inactivation inhibitor domain binding in CACNA1D, Förster resonance energy transfer in living cells, … | HEK cells, CFP/YFP FRET ICDI-IQ, plate reader, 10 min; percent FRET-ratio fall versus neutral wells | inhibition, % at 12.3 µM | 340,000 compounds, 0.098% hits | AID 743397;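 active means mean replicate inhibition of at least 30% and at least 1% of replicates passing that level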
GRK2 CP1 = human GRK2 inhibition confirmation, cherry pick 1; shares compounds with GRK2 inh; bead-bound GRK2, FAM-aptamer displacement, flow cytometry; aptamer displacement, % at 10 µM; 2,000 compounds, 4% hits; AID 504451;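 active means aptamer displacement above 40%, near three times the noise of non-fluorescent compounds, on plates passing quality checks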;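 further: negative values mostly reflect intrinsic compound fluorescence rather than true enhancement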
Aptamer quench = fluorescent aptamer quenching in GRK2 counter-screen dose response; fluorescence change (kMESF span), kMESF (test concentration not listed); Fluorescent RNA aptamer beads, flow cytometry; hits give high values; shares compounds with GRK2 inh; AID 504521; 110 tested, under 10 active;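 active means compounds whose bead fluorescence drops by more than 37 kMESF across the dose range, marking them as dye quenchers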
FAM quench CP1 = quenches fluorescent RNA aptamer, GRK2 hit artifact; 2,000 tested, under 10 active; fluorescence response (% of DMSO), % at 10 µM; Carboxyfluorescein RNA aptamer on beads, flow cytometry quenching; hits give low values; shares compounds with GRK2 inh; AID 504580;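 active means compounds that quench the bead-bound fluorescent RNA probe, cutting fluorescence to under half of the solvent control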;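 further: counterscreen run without GRK2 so only probe quenching by compound is measured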
GRK2 confirm 2 = confirmation of human GRK2 inhibitors binding RNA aptamer site. shares compounds with GRK2 inh. bead-bound GRK2, FAM-aptamer displacement, flow cytometry. inhibition of aptamer binding, % at 10 µM. 360 tested, under 10 active. AID 504782;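 active means inhibition of aptamer binding above 40%, about triple the noise seen with nonglowing compounds, on plates passing quality control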;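 further: negative values mostly come from compounds that fluoresce themselves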
FAM quench SP = aptamer fluorescence quenching in GRK2 counter-screen; 360 tested, under 10 active; AID 588494; carboxyfluorescein RNA aptamer beads, flow cytometry quenching; hits give low values; shares compounds with GRK2 inh; fluorescence response vs DMSO, % at 10 µM;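 active means response vs DMSO under 50%, meaning signal dropped by over half, treated as fluorescence quencher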;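 further: labelled aptamer on streptavidin beads without GRK2 as a quench counter-screen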
Numbers stand for hits; – = inactive; · = not tested or not shown. The list is not random: actives were taken first. Their share in the collection is about 1.1%.

SMILES | GRK2 inh | procasp7 counter | procasp3 activ | T cell modulator | aDG glyco up | CaV13 ICDI inh | GRK2 CP1 | FAM quench CP1 | others
CCOc1ccc(N(CC(=O)NCc2ccccc2OC)S(C)(=O)=O)cc1 | 53 | – | – | – | – | – | – | –
COc1ccc(Cc2c(-c3ccccc3)nc3ccc(Br)cn23)c(C)c1 | · | · | · | · | – | – | · | ·
O=C(CSc1nnc2ccccn12)NNC(=O)c1cccc(Cl)c1 | – | – | – | – | – | – | · | ·
Cc1c(C(=O)OC(C)C)sc(N)c1C(=O)OC(C)C | 70 | – | – | – | – | – | · | · | GRK2 confirm 2=–;FAM quench SP=–
CC1=NN(c2cccc(C(=O)O)c2)C(=O)/C1=C\C=C\c1ccco1 | 83 | – | – | – | – | · | 60 | – | Aptamer quench=–
O=C(NCC1CCCO1)c1ccccc1 (stereo not drawn) | – | – | – | – | – | – | · | ·
O=C(NC1CCCCCC1)C1CCN(S(=O)(=O)c2cnc[nH]2)CC1 | – | – | – | – | – | – | · | ·
Nc1nc(SCC(=O)NCCc2ccccc2)[nH]c(=O)c1-c1ccccc1 | – | – | – | – | · | – | · | ·
COc1ccccc1-c1nnc(SCC(=O)NC2CC2)n1C | 86.0 | – | – | – | – | – | – | –
COc1ccc(CNS(=O)(=O)c2cc(Br)ccc2Br)c(OC)c1 | · | · | · | · | · | – | · | ·
O=C(N/N=C/c1ccc(Br)s1)c1ccc([N+](=O)[O-])cc1 | 78.0 | – | – | – | – | – | – | –
CC(C)C(C)NC(=O)CSc1ccc(S(=O)(=O)N2CCOCC2)cn1 (stereo not drawn) | 61 | – | – | – | – | – | – | –
CN1C(=O)/C(=C/c2ccccc2Cl)Sc2ccc(C(=O)NCc3cccnc3)cc21 | – | – | – | – | – | – | · | ·
NC1(N2SC(S)=C3CCCC=C32)CCCCC1 | · | · | · | · | · | – | · | ·
CCOC(=O)c1sc2nc3c(SCC(=O)O)cc(C(=O)c4ccccc4O)cn3c(=O)c2c1C | 63.0 | – | – | – | – | – | – | –
O=C(NC1CCCCC1)N1CCCc2ccccc21 | – | – | – | – | – | – | · | ·
CCCCCC/C=C/c1ccc([C@H]2[C@H]3C=CC[C@@H](C)[C@@H]3C(=O)N2Cc2ccccc2)c(F)c1 | – | – | – | – | – | – | – | –
O=C(COC(=O)Cc1ccc(Cl)cc1)NCc1ccco1 | 59.0 | – | – | – | – | – | – | –
O=C(COC(=O)Cc1c(Cl)cccc1Cl)NCc1ccco1 | – | – | – | – | – | – | · | ·
Nc1c(C(=O)CSc2nncn2-c2ccccc2)c(=O)[nH]c(=O)n1C1CC1 | 61 | – | – | – | – | – | – | –
Cc1ccc(S(=O)(=O)N(C)C)cc1NC(=O)COC(=O)Cc1ccc(Br)cc1 | – | – | – | – | – | – | · | ·
CN(C)c1cccc2c(S(=O)(=O)NC(=O)[C@H]3O[C@@H](n4ccc(=O)[nH]c4=O)[C@H](O)[C@@H]3O)cccc12 | · | · | · | · | · | – | · | ·
CC1CCC(NC(=O)c2[nH]c(C(F)(F)F)nc2-c2ccccc2)CC1 (stereo not drawn) | · | · | · | · | – | – | · | ·
CC1=NN(c2ccccc2)C(=O)/C1=C/C=C/c1ccccc1 | – | – | – | – | – | – | · | ·
Cc1cccc(NC(=O)CN2CCN(C(=O)CN3C(=O)NC4(CCCCC4C)C3=O)CC2)c1C (stereo not drawn) | · | · | · | · | – | – | · | ·
SMILES | GRK2 inh | procasp7 counter | procasp3 activ | T cell modulator | aDG glyco up | CaV13 ICDI inh | GRK2 CP1 | FAM quench CP1 | others
C=CCn1c(=O)c2ccccc2n2c(=S)[nH]nc12 | 98 | – | – | – | – | – | – | –
Cn1ccnc1C(OC(=O)c1ccccc1)C(F)(F)F (stereo not drawn) | – | – | – | – | – | – | – | –
Cn1c(=O)c2c(nc(SCC(=O)NCc3ccc4c(c3)OCO4)n2Cc2ccccc2)n(C)c1=O | 53.0 | – | – | – | – | – | – | –
COC(=O)c1c(C)nc(C)c(C(=O)OC)c1-c1ccc(OC)c(OC)c1 | 54 | – | – | – | – | – | – | –
COC(=O)c1ccc(S(=O)(=O)NCc2ccc(S(N)(=O)=O)cc2)o1 | – | – | – | – | – | – | · | ·
CCN(CC)c1ccc(NC(=O)c2nc3nc(C)cc(C(F)F)n3n2)cc1 | 48.0 | – | – | – | – | – | – | –
CCCCS(=O)(=O)N1CCCc2nc(CC)c(CC)cc21 | · | · | · | · | · | – | · | ·
Cc1cc(C)cc(OCC(=O)OCC(=O)c2cc(C)n(C3CC3)c2C)c1 | – | – | – | – | – | · | – | –
O=C(CN1C(=O)COc2ccc(S(=O)(=O)N3CCOCC3)cc21)Nc1cccc(Cl)c1 | 66 | – | – | – | – | – | – | –
COCCCNCCCCOc1ccc(Br)cc1Cl | 41 | – | – | – | – | – | · | · | GRK2 confirm 2=–;FAM quench SP=–
CC1Nc2nc(N(C)C)[nH]c(=O)c2NC1C (stereo not drawn) | – | – | – | – | – | – | – | –
Cn1c(N2CCN(C(c3ccccc3)c3ccccc3)CC2)nc2ccccc21 | 98.0 | – | – | – | – | – | – | –
CNc1cc(CSC)nc(SCc2ccc(Cl)cc2Cl)n1 | – | – | – | – | – | – | · | ·
COCCCN1C(=O)C(=O)/C(=C(/O)c2ccc(S(=O)(=O)N3CCCCC3)cc2)C1c1ccc(O)cc1 (stereo not drawn) | – | – | – | – | – | – | – | –
COC(=O)C1=C(C)N(C)C(=NCc2cc(OC)c(OC)c(OC)c2)NC1c1ccc(Cl)cc1 (stereo not drawn) | · | · | · | · | · | – | · | ·
CCOC(=O)C(C)(C)CC#CCN(CC#Cc1ccccc1)S(=O)(=O)c1ccc(C)cc1 | · | · | · | · | · | – | · | ·

High-throughput results as filed in PubChem BioAssay.
